{"source": "ChEMBL document CHEMBL1152831", "about": "“Synthesis and pharmacological screening of derivatives of isoxazolo[4,5-d]pyrimidine” (2008)", "assay_type_in_all_cases": "functional", "key": {"Mus musculus [1]": {"system": "Mus musculus", "assay": "Effect on humoral immune response in sheep red blood cells-immunized CBA mouse spleen assessed as number of antibody forming unit per 10^6 viable cells at 10 ug, ip by local hemolysis assay", "outline": "(§1)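 Male and female CBA mice, 12 weeks old, immunized i.p. with 0.2 mL of 5% SRBC in 0.9% NaCl. Compounds (DMSO stock diluted in saline) were given i.p. 2 h later; controls received saline or diluted DMSO. Spleens were taken on day 4 and antibody-forming cells counted by local hemolysis assay per 10⁶ viable splenocytes. Mean of 5 mice per group ±SE, t-test.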"}, "Mus musculus [2]": {"system": "Mus musculus", "assay": "Effect on humoral immune response in sheep red blood cells-immunized CBA mouse spleen assessed as number of antibody forming unit per 10^6 viable cells at 100 ug, ip by local hemolysis assay", "outline": "as §1"}, "Splenocyte [3]": {"system": "Splenocyte", "assay": "Effect on cancavalin-A-induced proliferation in mouse splenocytes at 0.1 ug/ml assessed as proliferation rate by MTT assay", "outline": "(§2)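 Splenocytes from CBA mice were pressed through a screen into Hank's medium. Erythrocytes were lysed with 0.83% NH4Cl, cells washed twice and passed through cotton wool to remove dead cells. They were resuspended in RPMI 1640 with 10% FCS, L-glutamine, pyruvate and antibiotics. 2×10⁵ cells per well, Con A at 2.5 final, compounds across 0.1–10. After 3 days, MTT read as OD 550/630 nm. Mean of quadruplicate wells ±SE, Student's t-test.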"}, "Mus musculus [4]": {"system": "Mus musculus", "assay": "Effect on delayed type hypersensitivity in sheep red blood cells-immunized CBA mouse assessed as foot-pad edema at 100 ug, ip", "outline": "(§3)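 Male and female CBA mice, 12 weeks old, sensitized i.v. with 10⁵ SRBCs in 0.2 mL. Compounds were dissolved in DMSO, then diluted in 0.9% NaCl, and given i.p. 2 h later. Controls received saline or diluted DMSO. On day 4, 10⁸ SRBCs in 0.05 mL were injected into the hind footpads. Footpad edema was measured by callipers 24 h later, minus the naive-mouse background. Mean ±SE, t-test.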"}, "Mus musculus [5]": {"system": "Mus musculus", "assay": "Effect on delayed type hypersensitivity in sheep red blood cells-immunized CBA mouse assessed as foot-pad edema at 10 ug, ip", "outline": "as §3"}, "Splenocyte [6]": {"system": "Splenocyte", "assay": "Effect on cancavalin-A-induced proliferation in mouse splenocytes at 1 ug/ml assessed as proliferation rate by MTT assay", "outline": "as §2"}, "Splenocyte [7]": {"system": "Splenocyte", "assay": "Effect on cancavalin-A-induced proliferation in mouse splenocytes at 10 ug/ml assessed as proliferation rate by MTT assay", "outline": "as §2"}, "SK-MEL-2": {"system": "SK-MEL-2", "assay": "Antitumor activity against human SK-MEL-2 cells"}, "HOP-92": {"system": "HOP-92", "assay": "Antitumor activity against human HOP92 cells"}, "CAKI-1": {"system": "CAKI-1", "assay": "Antitumor activity against human Caki1 cells"}, "MOLT-4": {"system": "MOLT-4", "assay": "Antitumor activity against human MOLT4 cells"}, "HCT-15": {"system": "HCT-15", "assay": "Antitumor activity against human HCT15 cells"}, "K562": {"system": "K562", "assay": "Antitumor activity against human K562 cells"}, "HCC 2998": {"system": "HCC 2998", "assay": "Antitumor activity against human HCC2998 cells"}, "SF-539": {"system": "SF-539", "assay": "Antitumor activity against human SF539 cells"}, "NCI-H522": {"system": "NCI-H522", "assay": "Antitumor activity against human NCI-H522 cells"}, "CCRF-CEM": {"system": "CCRF-CEM", "assay": "Antitumor activity against human CCRF-CEM cells"}, "LOX IMVI": {"system": "LOX IMVI", "assay": "Antitumor activity against human LOXIMVI cells"}, "U-251": {"system": "U-251", "assay": "Antitumor activity against human U251 cells"}, "[8]": {"details": "read-out: Log10GI50 (converted)"}, "[9]": {"details": "read-out: Log10LC50 (converted)"}}, "data": [{"smiles": "Nc1c(-c2nnc(C(=O)NCc3ccncc3)o2)noc1C(=O)c1ccccc1", "values": [{"measurement": "Activity", "setting": "Mus musculus [1]", "value": 1361}, {"measurement": "Activity", "setting": "Mus musculus [2]", "value": 574}, {"measurement": "OD", "setting": "Splenocyte [3]", "value": 0.442}, {"measurement": "Activity", "setting": "Mus musculus [4]", "value": 4.9}, {"measurement": "Activity", "setting": "Mus musculus [5]", "value": 7.9}, {"measurement": "OD", "setting": "Splenocyte [6]", "value": 0.401}, {"measurement": "OD", "setting": "Splenocyte [7]", "value": 0.371}]}, {"smiles": "Nc1c(-c2nnco2)noc1C(=O)c1ccccc1", "values": [{"measurement": "GI50", "setting": "SK-MEL-2; [8]", "value": 33.1, "unit": "µM"}, {"measurement": "CC50", "setting": "SK-MEL-2; [9]", "value": "> 100", "unit": "µM"}, {"measurement": "TGI", "setting": "SK-MEL-2; read-out: Log10TGI (converted)", "value": "> 100", "unit": "µM"}, {"measurement": "GI50", "setting": "HOP-92; [8]", "value": 30.9, "unit": "µM"}, {"measurement": "CC50", "setting": "HOP-92; [9]", "value": "> 100", "unit": "µM"}, {"measurement": "TGI", "setting": "HOP-92; read-out: Log10TGI (converted)", "value": 97.7, "unit": "µM"}, {"measurement": "GI50", "setting": "CAKI-1; [8]", "value": 21.9, "unit": "µM"}, {"measurement": "CC50", "setting": "CAKI-1; [9]", "value": "> 100", "unit": "µM"}, {"measurement": "TGI", "setting": "CAKI-1; read-out: Log10TGI (converted)", "value": "> 100", "unit": "µM"}, {"measurement": "GI50", "setting": "MOLT-4; [8]", "value": 56.2, "unit": "µM"}, {"measurement": "CC50", "setting": "MOLT-4; [9]", "value": "> 100", "unit": "µM"}, {"measurement": "TGI", "setting": "MOLT-4; read-out: Log10TGI (converted)", "value": "> 100", "unit": "µM"}, {"measurement": "GI50", "setting": "HCT-15; [8]", "value": 29.5, "unit": "µM"}, {"measurement": "CC50", "setting": "HCT-15; [9]", "value": "> 100", "unit": "µM"}, {"measurement": "TGI", "setting": "HCT-15; read-out: Log10TGI (converted)", "value": "> 100", "unit": "µM"}, {"measurement": "GI50", "setting": "K562; [8]", "value": 57.5, "unit": "µM"}, {"measurement": "CC50", "setting": "K562; [9]", "value": "> 100", "unit": "µM"}, {"measurement": "TGI", "setting": "K562; read-out: Log10TGI (converted)", "value": "> 100", "unit": "µM"}, {"measurement": "GI50", "setting": "HCC 2998; [8]", "value": 26.9, "unit": "µM"}, {"measurement": "CC50", "setting": "HCC 2998; [9]", "value": "> 100", "unit": "µM"}, {"measurement": "TGI", "setting": "HCC 2998; read-out: Log10TGI (converted)", "value": 95.5, "unit": "µM"}, {"measurement": "GI50", "setting": "SF-539; [8]", "value": 2.75, "unit": "µM"}, {"measurement": "CC50", "setting": "SF-539; [9]", "value": 64.6, "unit": "µM"}, {"measurement": "TGI", "setting": "SF-539; read-out: Log10TGI (converted)", "value": 22.4, "unit": "µM"}, {"measurement": "GI50", "setting": "NCI-H522; [8]", "value": 33.9, "unit": "µM"}, {"measurement": "CC50", "setting": "NCI-H522; [9]", "value": "> 100", "unit": "µM"}, {"measurement": "TGI", "setting": "NCI-H522; read-out: Log10TGI (converted)", "value": "> 100", "unit": "µM"}, {"measurement": "GI50", "setting": "CCRF-CEM; [8]", "value": 18.2, "unit": "µM"}, {"measurement": "CC50", "setting": "CCRF-CEM; [9]", "value": "> 100", "unit": "µM"}, {"measurement": "TGI", "setting": "CCRF-CEM; read-out: Log10TGI (converted)", "value": "> 100", "unit": "µM"}, {"measurement": "GI50", "setting": "LOX IMVI; [8]", "value": 28.8, "unit": "µM"}, {"measurement": "CC50", "setting": "LOX IMVI; [9]", "value": "> 100", "unit": "µM"}, {"measurement": "TGI", "setting": "LOX IMVI; read-out: Log10TGI (converted)", "value": "> 100", "unit": "µM"}, {"measurement": "GI50", "setting": "U-251; [8]", "value": 16.2, "unit": "µM"}, {"measurement": "CC50", "setting": "U-251; [9]", "value": "> 100", "unit": "µM"}, {"measurement": "TGI", "setting": "U-251; read-out: Log10TGI (converted)", "value": 69.2, "unit": "µM"}]}, {"smiles": "Cc1nc(-c2ccccc2)c2onc(-c3nnc(C(=O)NCc4cccnc4)o3)c2n1", "values": [{"measurement": "Activity", "setting": "Mus musculus [1]", "value": 1660}, {"measurement": "Activity", "setting": "Mus musculus [2]", "value": 545}, {"measurement": "OD", "setting": "Splenocyte [3]", "value": 0.483}, {"measurement": "Activity", "setting": "Mus musculus [4]", "value": 3.5}, {"measurement": "Activity", "setting": "Mus musculus [5]", "value": 5.9}, {"measurement": "OD", "setting": "Splenocyte [6]", "value": 0.479}, {"measurement": "OD", "setting": "Splenocyte [7]", "value": 0.482}]}, {"smiles": "C/C=C/C[C@@H](C)[C@@H](O)[C@H]1C(=O)N[C@@H](CC)C(=O)N(C)CC(=O)N(C)[C@@H](CC(C)C)C(=O)N[C@@H](C(C)C)C(=O)N(C)[C@@H](CC(C)C)C(=O)N[C@@H](C)C(=O)N[C@H](C)C(=O)N(C)[C@@H](CC(C)C)C(=O)N(C)[C@@H](CC(C)C)C(=O)N(C)[C@@H](C(C)C)C(=O)N1C", "note": "[CYCLOSPORINE]", "values": [{"measurement": "Activity", "setting": "Mus musculus [1]", "value": 1617}, {"measurement": "Activity", "setting": "Mus musculus [2]", "value": 953}, {"measurement": "OD", "setting": "Splenocyte [3]", "value": 0.07}, {"measurement": "Activity", "setting": "Mus musculus [5]", "value": 6.1}, {"measurement": "OD", "setting": "Splenocyte [6]", "value": 0.046}, {"measurement": "OD", "setting": "Splenocyte [7]", "value": 0.001}]}]}
